From PubChem
Only some compounds are listed: those with a hit (about 2.7% of all), similar ones and a draw of the others.
MC4R antagonist – MC4R antagonists of cAMP signaling, primary screen, cell-based, TR-FRET, antagonist arm of biased-ligand search. Melanocortin receptor 4 (Homo sapiens), P32245. AID 540295, 2011. hit rate 0.48% among 360,000. inhibition, % at 6.5 µM. MC4R-expressing cells, MTII-stimulated cAMP, LANCE TR-FRET;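 active = inhibition above its plate's cutoff, the mean of tested wells on that plate plus 3 SD, cut at about 29% in these data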
Target sequence (P32245 whole entry, looked up): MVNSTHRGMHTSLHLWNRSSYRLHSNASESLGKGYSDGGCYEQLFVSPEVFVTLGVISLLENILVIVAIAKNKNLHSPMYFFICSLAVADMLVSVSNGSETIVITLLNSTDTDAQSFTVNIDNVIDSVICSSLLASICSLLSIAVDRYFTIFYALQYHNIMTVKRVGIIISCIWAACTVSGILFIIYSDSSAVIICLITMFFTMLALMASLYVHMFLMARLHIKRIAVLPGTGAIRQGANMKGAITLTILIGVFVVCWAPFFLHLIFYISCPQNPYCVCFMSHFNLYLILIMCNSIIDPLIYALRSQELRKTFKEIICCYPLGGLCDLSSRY
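Assay system: human MC4R-expressing U2OS cells; reagent: Melanotan II stimulation of cells; dosing: 6.5 µM single dose; timing: compound 30 min, challenge 1 h, detection 1 h; signal: TR-FRET cAMP assay; replicates: one well per compound, no replicates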
MC4R ag barr – MC4R agonists recruiting beta-arrestin, primary screen, cell-based, luminescence, agonist arm of biased-ligand search | Melanocortin receptor 4 (Homo sapiens), P32245 | U2OS MC4R beta-arrestin complementation; percent of melanotan II response, DMSO zero | activation, % at 8.9 µM | hit rate 0.98% among 360,000 | AID 540308, 2011;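 active = activation above a per-plate cutoff, the mean activation of sample wells on that plate plus 3 SD, cut at about 8% in these data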
PG9 binder – binders of HIV-1 gp120 antibody PG9, primary screen, biochemical, TR-FRET. TR-FRET gp120-PG9 antibody binding. inhibition, % at 6.7 µM. hit rate 0.43% among 360,000. AID 624416, 2012; in the data active = inhibition above about 8.5%
NR1D1 modulator – modulators of Rev-erb alpha DNA binding, primary screen, biochemical, FITC-DNA, fluorescence polarization, uHTS | Nuclear receptor subfamily 1 group D member 1 (Homo sapiens), P20393 | Rev-erbα–FITC-DNA binding, 90 min | activity, % at 10 µM | hit rate 0.79% among 370,000 | AID 1259318, 2017;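 active = activity above about 14%, limit read from the data; passing the limit was not always enough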
NR2E3 ag-1 – NR2E3 agonists in two-hybrid cells, primary screen, cell-based, luminescence, CHO-S, Gal4-NCOR/VP16-NR2E3. AID 602229, 2012. inhibition of corepressor binding, % at 3.98 µM. luciferase. hit rate 0.35% among 360,000. Photoreceptor-specific nuclear receptor (Homo sapiens), Q9Y5X4;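 active = inhibition above the mean of all tested compounds plus 3 SD, cut at about 70% in these data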;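 also: higher means lower luciferase signal from less NR2E3 corepressor binding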
NR2E3 ag-2 – inhibitors of NR2E3-RetCOR corepressor binding, primary screen, NR2E3 agonist project, biochemical, TR-FRET, GST-NR2E3, biotin-RetCOR; Photoreceptor-specific nuclear receptor (Homo sapiens), Q9Y5X4; 1536-well; inhibition of corepressor binding, % at 4.78 µM; hit rate 0.12% among 320,000;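 active = percent inhibition above the cutoff of mean plus 3 SD of all tested compounds, set per screening campaign, cut at about 20% in these data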
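Material: NR2E3–RetCOR corepressor complex / Incubation: Compound–protein incubation for 5 h at 4 °C / Dosing: compound at 4.8 µM, single dose / Detection: time-resolved FRET / Benchmarks: high control biotin, low control 0.6% DMSO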
PG9 binder conf – binders of anti-gp120 antibody PG9, confirmation, biochemical, TR-FRET | shares compounds with PG9 binder | inhibition, % at 6.7 µM | TR-FRET PG9 antibody binding | hit rate 90% among 1,500; in the data active = inhibition above about 9%
PGV04 Ab binding – binders of control antibody PGV04, counter-screen for PG9 antibody binder project, biochemical, TR-FRET, distinct HIV envelope site | shares compounds with PG9 binder | TR-FRET PGV04 antibody-gp120 binding | inhibition, % at 6.7 µM | hit rate 95% among 1,500 | AID 651604, 2012; in the data active = inhibition above about 9.5%
Of the large screens only hits and unclear results are named; the others gave an inactive call (follow-up assays come after a bar, where shown).

CC1(Cc2ccc(Cl)cc2)C(=O)Nc2ccc(-c3cccnc3)cc21 (centres undefined)	none (no result: NR2E3 ag-2)
Cc1ccc(NC(=O)Cn2cc(S(=O)(=O)c3ccc(C)cc3)c(=O)c3cc(F)ccc32)cc1	PG9 binder 12.8 | PG9 binder conf 36.4 | PGV04 Ab binding 62.3
COc1ccc(OCC(=O)Nc2cc(S(=O)(=O)N3CCCC3)ccc2OCC(F)(F)F)cc1	PG9 binder 9.3 (no result: NR2E3 ag-2) | PG9 binder conf 21.2 | PGV04 Ab binding 28.4
CCn1c(CNC(=O)C2CCCCC2)cc2ccccc21	PG9 binder 32 | PG9 binder conf 16 | PGV04 Ab binding 23
COc1ccc(CCNC(=O)c2nnn(-c3ccccc3OC)c2N)cc1OC	none
CC(C)CC(=O)NC(=S)Nc1sc2c(c1C(N)=O)CCC2	PG9 binder 17.2 | PG9 binder conf 26.2 | PGV04 Ab binding 33.1
O=C(Nc1ccc2ccccc2c1)c1ccc(Cl)cc1	PG9 binder 10 | PG9 binder conf 13 | PGV04 Ab binding 18
Cc1ccc(OCc2nn3c(-c4ccco4)nnc3s2)cc1	none
COc1ccc(CNC(=O)c2cc3ccccc3oc2=O)cc1	none
O=C(NCc1ccc(F)cc1)C(c1ccco1)N(C(=O)c1csnn1)C1CC1 (centres undefined)	none
O=c1[nH]c2ccc(Cl)cc2c(O)c1Cc1ccccc1	PG9 binder 9.0 | PG9 binder conf 11.2 | PGV04 Ab binding 13.9
O=C1CCC/C(=N\NC(=O)c2ccc(COc3ccccc3-c3ccccc3)cc2)C1	none
O=C(NCc1ccccc1)c1cc(C2CCCN(C(=O)C3CCCCC3)C2)on1 (centres undefined)	none (no result: NR2E3 ag-2)
C[C@@H]1CN([C@H](C)CO)C(=O)CCCn2nncc2CO[C@H]1CN(C)C(=O)Nc1ccc2c(c1)OCO2	none (no result: NR2E3 ag-2)
COc1ccc(-c2cc3cccc(OC)c3oc2=O)cc1	none
O=c1[nH][nH]c(-c2ccccc2)c1C=Nc1ccc(C(F)(F)F)cc1	none
CC(C)C(=O)Nc1nnc(NC(=S)Nc2ccccc2)s1	none
O=C(COC(=O)c1ccccc1-n1cnnn1)c1ccc(Br)cc1	PG9 binder 10.3 | PG9 binder conf 10.7 | PGV04 Ab binding 16.2
Cc1ccc(C(C)(C)C)cc1S(=O)(=O)Nc1nc2ccccc2nc1Cl	PG9 binder 13.3 | PG9 binder conf 21.5 | PGV04 Ab binding 24.6
Cc1cc(OCC(=O)NCCc2ccc(S(N)(=O)=O)cc2)c2c(C)c(C)c(=O)oc2c1	PG9 binder 10 | PG9 binder conf 14 | PGV04 Ab binding 25
Cc1c(N2C(=O)C(=O)/C(=C(/O)c3ccc(Br)cc3)C2c2cccnc2)c(=O)n(-c2ccccc2)n1C (centres undefined)	PG9 binder 22.4 | PG9 binder conf 30.7 | PGV04 Ab binding 38.4
Cc1nc(SCC(=O)Nc2nccs2)c(C#N)c(C)c1C	PG9 binder 33.3 | PG9 binder conf 43.6 | PGV04 Ab binding 66.1
CCOc1cc(S(=O)(=O)NCCc2ccccc2C)c(OCC)cc1-n1cnnn1	none
Cc1cccc(C)c1NC(=O)Cn1nc(-c2ccc(Cl)s2)ccc1=O	PG9 binder 11 | PG9 binder conf inactive | PGV04 Ab binding inactive
O=C(Nc1ccccc1)c1cnc(-c2ccccc2)nc1-c1ccccc1	PG9 binder 16.2 | PG9 binder conf 20.4 | PGV04 Ab binding 27.9
